Results as given in the M2OR odorant receptor database.

Legend:
Conditions in all cases: stereoisomer not certain
[1] = target: T1, Or10j5 (Mus musculus) (UniProt Q62007)
T1 sequence (whole entry): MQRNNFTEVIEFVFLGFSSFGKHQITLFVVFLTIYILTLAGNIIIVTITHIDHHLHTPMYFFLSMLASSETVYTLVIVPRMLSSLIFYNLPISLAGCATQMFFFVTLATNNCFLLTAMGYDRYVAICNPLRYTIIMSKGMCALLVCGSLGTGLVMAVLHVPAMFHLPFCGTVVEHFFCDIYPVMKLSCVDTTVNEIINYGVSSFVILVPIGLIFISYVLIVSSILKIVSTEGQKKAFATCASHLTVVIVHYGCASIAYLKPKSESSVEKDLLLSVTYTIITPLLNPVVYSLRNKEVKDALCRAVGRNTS
Summary of the method: (§1)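 Each receptor–molecule pair is labelled responsive or non-responsive (inactive) according to whether the original authors judged the measured signal statistically different from baseline. The data were taken from the main text and supplementary material of published papers and checked for typos and inconsistencies. Assay methods differed by source, with transient luciferase assays in mammalian cell lines being common.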

[2] = target: T2, Or1m1 (Mus musculus) (UniProt Q8VFM9)
T2 sequence (whole entry): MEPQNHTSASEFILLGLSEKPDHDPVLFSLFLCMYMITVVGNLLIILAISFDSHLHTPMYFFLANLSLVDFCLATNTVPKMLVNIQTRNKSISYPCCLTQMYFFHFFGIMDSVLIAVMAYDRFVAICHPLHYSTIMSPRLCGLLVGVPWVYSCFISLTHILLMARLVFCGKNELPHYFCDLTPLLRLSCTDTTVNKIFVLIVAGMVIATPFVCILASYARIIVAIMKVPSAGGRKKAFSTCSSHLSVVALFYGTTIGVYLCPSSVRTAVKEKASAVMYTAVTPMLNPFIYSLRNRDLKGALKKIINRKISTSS
Summary of the method: as §1

[3] = target: T3, Or2c1 (Mus musculus) (UniProt P23275)
T3 sequence (whole entry): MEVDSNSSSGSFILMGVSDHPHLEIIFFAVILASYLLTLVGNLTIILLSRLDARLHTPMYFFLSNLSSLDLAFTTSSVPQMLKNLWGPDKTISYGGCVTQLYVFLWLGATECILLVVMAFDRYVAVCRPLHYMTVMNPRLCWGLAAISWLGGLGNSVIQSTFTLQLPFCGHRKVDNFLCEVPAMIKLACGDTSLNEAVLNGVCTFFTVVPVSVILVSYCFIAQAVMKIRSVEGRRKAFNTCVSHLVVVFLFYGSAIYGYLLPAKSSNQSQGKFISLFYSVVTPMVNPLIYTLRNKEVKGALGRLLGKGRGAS
Summary of the method: as §1

[4] = target: T4, Or5ar1 (Mus musculus) (UniProt Q8VGS3)
T4 sequence (whole entry): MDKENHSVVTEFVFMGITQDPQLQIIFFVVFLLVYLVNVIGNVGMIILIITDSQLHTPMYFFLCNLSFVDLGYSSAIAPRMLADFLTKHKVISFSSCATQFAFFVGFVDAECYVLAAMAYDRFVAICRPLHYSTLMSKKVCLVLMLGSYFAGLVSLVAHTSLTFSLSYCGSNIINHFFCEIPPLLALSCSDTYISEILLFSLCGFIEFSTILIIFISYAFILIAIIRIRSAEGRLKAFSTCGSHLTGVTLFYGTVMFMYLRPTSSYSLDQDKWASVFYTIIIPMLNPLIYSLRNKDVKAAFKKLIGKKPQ
Summary of the method: as §1

[5] = target: T5, Or5an6 (Mus musculus) (UniProt Q8VFV4)
T5 sequence (whole entry): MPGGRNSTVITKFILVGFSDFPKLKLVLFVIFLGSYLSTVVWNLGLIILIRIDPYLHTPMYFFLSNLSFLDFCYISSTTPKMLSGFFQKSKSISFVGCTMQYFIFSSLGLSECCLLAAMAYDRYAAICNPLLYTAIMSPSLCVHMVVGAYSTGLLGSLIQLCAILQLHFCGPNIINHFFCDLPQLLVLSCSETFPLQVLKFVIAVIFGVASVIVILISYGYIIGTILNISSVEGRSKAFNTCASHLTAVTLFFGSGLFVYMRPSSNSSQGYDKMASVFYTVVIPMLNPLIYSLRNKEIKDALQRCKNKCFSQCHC
Summary of the method: as §1
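Further: active if original authors judged signal statistically different from baseline.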

SMILES	odorant receptor agonist call [1]	odorant receptor agonist call [2]	odorant receptor agonist call [3]	odorant receptor agonist call [4]	odorant receptor agonist call [5]
CCCCC(=O)O	inactive	inactive	inactive	inactive	
CC12CCC(CC1=O)C2(C)C (centres undefined)		inactive	inactive	inactive	
CC(=O)OCC=C(C)C		inactive	inactive	active	
CCSSCC		inactive		inactive	
CCCCCC=O		inactive	inactive	inactive	
CCCCCCCCCS		inactive	inactive	inactive	
CCC(=O)O		inactive	inactive	inactive	
CCCCCOC(=O)CCCCC		inactive	active	inactive	
CCCCCCCC(=O)[O-].[H+]	active		active	inactive	
O=C(c1ccccc1)c1ccccc1		inactive	inactive	inactive	
CCCC(=O)C(C)=O		inactive	active	inactive	
CCCCCCCCCCCO	inactive	inactive		inactive	
CCCCCC1=C(C)CCC1=O		inactive	inactive	inactive	
CCCCCCCCO		inactive	inactive	inactive	
CCC(=O)C(=O)CC		inactive	active	inactive	
CC1CC=CCCCCCCCCCC(=O)C1 (centres undefined)		inactive		inactive	active
c1ccccc1		inactive	inactive	inactive	
CCCCC(C)=O		inactive	inactive	inactive	

SMILES	odorant receptor agonist call [1]	odorant receptor agonist call [2]	odorant receptor agonist call [3]	odorant receptor agonist call [4]	odorant receptor agonist call [5]
COc1cc(C(=O)O)ccc1O		inactive	inactive	inactive	
CCCCCCCC(C)=O		inactive	inactive	inactive	
CC(=O)Oc1ccccc1		inactive	inactive	inactive	
CCCCCCC(C)=O		inactive	inactive	inactive	
CCOC(=O)C(C)C		inactive	inactive	inactive	
CCCCCCOC(C)=O		inactive	inactive	inactive	
CCCCCCCCC(=O)O		inactive	active	inactive	
CCCCCC(=O)CC		inactive	inactive	inactive	
O=C1CCOc2ccccc21		inactive	inactive	inactive	
CC(C)=CCCC(C)CCO (centres undefined)		inactive	inactive	inactive	
C=CCOC(=O)CCCCCC		inactive	inactive	inactive	
CCCCCCCCS		inactive	active	inactive	
CCCC(C)=O	inactive		inactive	inactive	
CCCCOC=O		inactive	inactive	inactive	
CCCCC(=O)CC		inactive	inactive	inactive	
CC(CC=O)CCCC(C)(C)O (centres undefined)		inactive		inactive	
O=C1Cc2ccccc2O1		inactive	active	inactive	
